{"data": "Measured values from different studies", "cell line": "A549", "effect on": "cell growth or viability", "note": "Protocols differ between the studies behind these lines."}
{"Compound": "COc1c(C)cnc(COc2ccc(NC(=O)Nc3cccc(C(F)(F)F)c3)cc2)c1C", "technique": "MTT", "time": "72 h", "IC50 [µM]": 20.2}
{"Compound": "C=C(Cl)C(=O)Nc1cc(Nc2nc(Nc3cnn(C)c3)c3sccc3n2)c(OC)cc1N1CCN(C)CC1", "technique": "MTT", "IC50 [µM]": 0.655}
{"Compound": "COc1cc2ncnc(Nc3ccc(F)c(Cl)c3)c2cc1NC(=O)N/N=C/c1cccn1CCN(C)C", "technique": "MTT", "time": "72 h", "IC50 [µM]": 4.3}
{"Compound": "O=C1NCCc2[nH]c(-c3ccncc3)cc21", "IC50 [µM]": "> 10"}
{"Compound": "C=C(Cl)C(=O)Nc1cc(Nc2nc(N3CCCC3)c3sccc3n2)c(OC)cc1N(C)CCN(C)C", "technique": "MTT", "IC50 [µM]": 4.54}
{"Compound": "COc1c2c(cc3c1OCO3)[C@]13C=C[C@H](OC)C[C@H]1N(C2)C[C@H]3OC(=O)c1cccc(C)c1", "technique": "WST-1", "IC50 [µM]": "> 10"}
{"Compound": "CC1=C(O)C(=O)C=C2C1=CC=C1[C@@]2(C)CC[C@@]2(C)[C@@H]3C[C@](C)(C(=O)OCCCCO)CC[C@]3(C)CC[C@]12C", "technique": "MTT", "time": "48 h", "IC50 [µM]": 3.06}
{"Compound": "CCCc1ccc(OCC(O)CNC/C=C/c2ccccc2OC)cc1 (stereo not shown)", "technique": "CCK-8", "time": "72 h", "IC50 [µM]": 31.6}
{"Compound": "CCCCNC(=O)NNC(=O)c1ccc(Nc2nccc(-c3ccccn3)n2)cc1", "technique": "MTT", "time": "24 h", "IC50 [µM]": "> 40"}
{"Compound": "COc1ccccc1/C=C/CNCC(O)COc1ccc(C2CCCCC2)cc1 (stereo not shown)", "technique": "CCK-8", "time": "72 h", "IC50 [µM]": 11.2}
{"Compound": "CC(C)Cc1ccc(-c2nn(-c3ccc(S(C)(=O)=O)cc3)cc2/C=N/N=c2\\[nH]c(-c3ccc(Br)cc3)cs2)cc1", "technique": "MTT", "time": "48 h", "IC50 [µM]": 15.3}
{"Compound": "CCN(CC)C/C=N/NC(=O)Nc1cc2c(Nc3ccc(F)c(Cl)c3)ncnc2cc1O[C@H]1CCOC1", "technique": "MTT", "time": "72 h", "IC50 [µM]": 4.32}
{"Compound": "O=C(Nc1nnc(-c2cc3ccccc3[nH]2)s1)c1cc2c([nH]c3ccccc32)c(-c2ccccc2)n1", "technique": "MTT", "time": "72 h", "IC50 [µM]": 3}
{"Compound": "CN1C(=O)/C(=N\\NC(=O)c2cc3ccccc3[nH]2)c2cc(Cl)ccc21", "IC50 [µM]": 2.13}
{"Compound": "O=C(N/N=C/c1cccn1CCCN1CCOCC1)Nc1cc2c(Nc3ccc(F)c(Cl)c3)ncnc2cc1O[C@H]1CCOC1", "technique": "MTT", "time": "72 h", "IC50 [µM]": 5.62}
{"Compound": "OCc1ccc2c(c1C#Cc1ccc(O)cc1)C(c1ccc(O)cc1)(c1ccc(O)cc1)c1cc(O)ccc1-2", "technique": "MTT", "time": "48 h", "IC50 [µM]": "> 50"}
{"Compound": "C=CC(=O)Nc1cc(Nc2nc(N3CCc4sccc4C3)c3cccnc3n2)c(OC)cc1N1CCSCC1", "technique": "MTT", "IC50 [µM]": 23.9}
{"Compound": "COc1cc(Nc2nccc(-c3cnn4nc(OC)ccc34)n2)cc(C(F)(F)F)c1", "technique": "ATP luminescence", "IC50 [µM]": 0.47}
{"Compound": "COc1ccc(-c2csc(Nc3ccc4c(O)ncnc4c3)n2)cc1", "technique": "MTT", "IC50 [µM]": 25}
{"Compound": "COc1c(C)cnc(COc2ccc(NC(=O)Nc3ccc(F)cc3)cc2)c1C", "technique": "MTT", "time": "72 h", "IC50 [µM]": 13.2}
{"Compound": "O=C(/N=c1\\scc(-c2ccccc2)n1C1CCCCC1)c1ccc2ccccc2c1", "time": "48 h", "IC50 [µM]": 16.4}
{"Compound": "Cc1c(NC(=O)c2ccc(C(C)(C)C)cc2)cccc1-c1cn(C)c(=O)c(Nc2ccc(C(=O)N3CCOCC3)cc2)n1", "IC50 [µM]": "> 10"}
